SIRT5 block: sirtuin-5 (human) deacylase inhibition; inhibition, % at 15 µM; hit rate 1.1% among 330,000; Purified SirT5, succinyl-peptide AMC, trypsin-coupled fluorescence; in the data active = inhibition above about 15%; inconclusive = no clear call, values can overlap the other calls
ARNT TACC3 PPI: ARNT/TACC3 interaction disruption. Q9Y6A5. AlphaScreen His-ARNT PAS-B/GST-TACC3 binding, luminescence; TACC3 fragment carries E629A point mutation. inhibition, % at 9.99 µM. hit rate 0.66% among 390,000;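 active = mean inhibition of replicates at least 50% and at least half of replicates each reaching 50%; inconclusive = half or more replicates reach 50% but mean below 50%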
FGF22 binding: shifts melting point of recombinant human FGF22. Q9HCT0. recombinant FGF22 thermal shift, SYPRO orange fluorescence; percent of sucrose octasulfate shift, DMSO zero. activity (Tm shift, normalised), % at 9.99 µM. hit rate 1.5% among 340,000;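 active = mean Tm shift, scaled 0 neutral to 100 positive control, at about 1.3% or above, every replicate too, limit read from the data; inconclusive = no clear call, values can overlap the other calls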
Target sequence (Q9HCT0 whole entry, looked up): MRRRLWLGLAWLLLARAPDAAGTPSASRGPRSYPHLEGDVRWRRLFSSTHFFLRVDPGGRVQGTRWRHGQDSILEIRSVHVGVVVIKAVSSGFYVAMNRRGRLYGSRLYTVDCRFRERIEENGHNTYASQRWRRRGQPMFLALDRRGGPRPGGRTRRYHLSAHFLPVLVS
DENV2 CPE: DENV2-induced cell death inhibition; CPE inhibition, % at 9.99 µM; DENV2-infected cells, cytopathic effect rescue, plate reader; AID 651640; hit rate 1.7% among 350,000; in the data active = CPE inhibition above about 20%, passing the limit was not always enough; inconclusive = no clear call, values can overlap the other calls; tested in BHK-21 cells
Xi reactivation: reactivates the inactive X chromosome in mouse fibroblasts; XiGFP mouse fibroblasts, % GFP-positive cells imaging, 3 d; cells co-treated with 5-aza-dC sensitizer; scaled so ellipticine positive control = 100%; activation, % at 7.58 µM; hit rate 0.055% among 360,000; AID 743238;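 active = mean normalized replicate activation at least 10% and every replicate at or above 10%; inconclusive = only one of the two criteria met; inactive = mean below 10% and not all replicates reach 10%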
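Material: SV40-immortalized XiGFP fibroblast cells, line 68-5-11 | Buffer or medium: DMEM containing 5-aza-dC | Dosing: One concentration, pinned | Times: 3 d treatment, 15 min room-temperature fixation | Controls: Ellipticine 6 µM positive control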
FN deposition inh: fibronectin deposition inhibition; AH1F fibroblasts, Alexa488-fibronectin deposition fluorescence, overnight; inhibition, % at 12.6 µM; hit rate 0.086% among 350,000; AID 743247;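 active = mean inhibition across replicates of 30% or more, regardless of how many single replicates reach that level; inconclusive = mean under 30% yet at least half of replicates reach 30%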
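Material – AH1F fibroblast monolayer, labelled fibronectin deposition · Reagent – labelled fibronectin 24 nM · Timing – 1 h adhesion, overnight exposure · Measured by – fluorescence at 485 nm excitation, 525 nm emission · Read-out – inhibition of fibronectin deposition signal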
Hits are given with their value; – = inactive; ? = inconclusive; · = no result shown; ! = a repeat was not active. Compounds with a hit are over-represented: about 3.8% of the library has one in this group of screens.

SMILES	SIRT5 block	ARNT TACC3 PPI	FGF22 binding	DENV2 CPE	Xi reactivation	FN deposition inh
COC(c1ccccc1)c1nnc(CCC(=O)N(C)CCc2ccccc2)o1 (configuration not stated)	–	·	44	·	–	–
C[C@@H]1CCCCO[C@H](CN(C)S(=O)(=O)c2ccc(Cl)cc2)[C@@H](C)CN([C@H](C)CO)C(=O)c2cc(NS(=O)(=O)c3ccc(F)cc3)ccc2O1	–	–	–	–	–	–
CO[C@H]1CN(C)C(=O)c2ccc(NC(=O)C3CCC3)cc2OC[C@H](C)N(Cc2ccncc2)C[C@H]1C	–	–	–	–	–	·
Cc1occc1C(=O)N1CCCC(N2CCN(c3ccccc3F)CC2)C1 (configuration not stated)	–	–	–	26	–	–
COc1ccccc1S(=O)(=O)N1CC[C@@H]2[C@@H](CO)Nc3ccc(Br)cc3[C@@H]21	·	–	·	·	–	–
CCC(=O)Nc1ccc2c(c1)C(=O)N(C)[C@H]1CC[C@H](CC(=O)NCC3CCCCC3)O[C@@H]1CO2	–	–	–	–	–	–
CN(C)C(=O)[C@H]1[C@H](CO)[C@H]2Cn3c(ccc(-c4ccc(F)cc4)c3=O)[C@@H]1N2CCc1ccccc1	22	–	–	–	–	·
COC(=O)[C@]1(Cc2ccccc2)N[C@H](CN(C)C(=O)Nc2ccc(Cl)cc2)[C@@H]2C(=O)N(Cc3ccccc3)C(=O)[C@@H]21	–	–	–	21.7	–	–
CC1=C(C(=O)N(C(C)C)C(C)C)CC(CC(=O)NCCCN(C)C)C(=O)N1CCC1=CCCCC1 (configuration not stated)	23	·	–	–	–	–
O=C1CCN(CCc2ccccc2)CCN1[C@H](COc1ccccc1)c1ccccc1	·	–	–	99	–	–
CC(=O)N1c2ccc(S(=O)(=O)NCCC(=O)N3CCCC(C)C3)cc2CC1C (configuration not stated)	–	–	–	35.2	–	–
C[C@@H]1CCCCO[C@H](CN(C)C(=O)CCC(F)(F)F)[C@@H](C)CN([C@H](C)CO)C(=O)c2cc(NS(=O)(=O)c3ccccc3)ccc2O1	–	–	–	?	–	·
Cc1ccc(S(=O)(=O)Nc2cccc3c2O[C@@H](CN(C)C(=O)NC(C)C)[C@@H](C)CN([C@H](C)CO)C3=O)cc1	–	–	–	43	–	·
CCN1[C@@H]2c3ccc(-c4ccccc4)c(=O)n3C[C@@H]2[C@@H](CO)[C@@H]1C(=O)NCc1ccccc1	22	–	–	–	–	·
COc1ccc(NC(=O)N2C[C@@H]3[C@H](c4ccccc42)[C@H](CO)N3C(=O)C2CCCC2)cc1	–	–	–	–	–	–
CC(C)=CC(=O)OCC(=O)Nc1ccc(SC(F)F)cc1	–	–	44	–	–	–
C#CCOCCOCCOCCNc1nc(N2CCN(C(=O)[C@H](CCC(=O)O)n3cc([C@@H](N)CCCCN)nn3)CC2)nc(N2CCN(C(=O)[C@H](CCC(=O)O)n3cc([C@@H](N)CCCCN)nn3)CC2)n1	–	–	–	–	–	–
CN(C)CCCNC(=O)c1ccc(/C=N/O)nc1	–	–	–	–	–	–
COCCCNCC(O)COc1cccc2[nH]c(C)cc12 (configuration not stated)	–	–	1.4	–	–	·
CS(=O)(=O)N(Cc1ccccc1)c1ccc(C(=O)NC2CCCCC2O)cc1 (configuration not stated)	·	–	·	·	·	·
CCOC(=O)c1c(C)oc2c1c(C=NCc1ccccn1)c(O)c1ccccc12	–	47.7	·	–	–	–
COc1ccc(NC(=O)N2CCC3(CC2)CN(C(C)=O)[C@H](CO)c2[nH]c4cc(OC)ccc4c23)cc1	–	·	–	–	–	·
COc1cccc(S(=O)(=O)Nc2ccc3c(c2)OC[C@@H](C)N(C(=O)Cc2cccnc2)C[C@H](C)[C@H](OC)CN(C)C3=O)c1	·	–	·	·	–	–
C[C@@H]1CN([C@H](C)CO)C(=O)c2cc(NC(=O)CCCN(C)C)ccc2O[C@@H]1CN(C)C	–	–	–	–	–	–
COc1ccc2c3c(n(C)c2c1)[C@@H](CO)N(C(=O)C1CCCC1)CC31CN(C)C1	–	·	–	–	–	·

Screens: PubChem, Broad Institute
